Experimental findings from ChEMBL document CHEMBL4808167, “Design, Synthesis, and Evaluation of Small Molecule Gαq/11 Protein Inhibitors for the Treatment of Uveal Melanoma” (J Med Chem, 2021) are described below.

For data set [1], the system named is CHO. As to the kind of experiment: Cytotoxicity against chinese hamster CHO cells overexpressing M1 receptor assessed as cell viability upto 20 uM for 24 hrs by CCK8 assay. In kind it is cell-based, Cricetulus griseus. In short, it runs like this:
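CHO cells stably expressing the M₁ receptor were treated with a range of compound concentrations for 2 h or 24 h. Viability measured by CCK-8 and given as percentage. Mean ± SD of three independent experiments.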
(Formazan colour is commonly taken as a measure of viable cells.)

Data set [2] in a line: Toxicity in nude BALB/c mouse xenografted with human MP41 cells assessed as morphological changes in liver tissue at 10 to 30 mg/kg, ip administered once daily for 21 days and measured every 3 days by HE staining based assay. In kind it is organism-based. As to conditions: in vivo, 504 h, dose 10-30 mg/kg, time 21 day. The method, boiled down:
(§1)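 Nude BALB/c mice bearing serially passaged MP41 tumour slices (tertiary recipients, n = 8/group, randomized) dosed ip daily for 21 days at 10 or 30 mg/kg/d or vehicle. Body weight monitored every 3 days. Tissues collected at sacrifice, fixed in 4% paraformaldehyde 24 h, paraffin-embedded, H&E stained, viewed at ×100.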
A general note: Xenograft models place foreign cells or tissue in a host animal.

The subject of data set [3] is MP41. As to the kind of experiment: Antiproliferative activity against human MP41 cells assessed as inhibition of cell growth at 15 to 30 uM by CCK8 assay. In kind it is functional, cell-based. The settings on record: dose 15-30 µM, time 24-96 hrs, TDE = time-dependent effect.
Data set [4] in a line: MRT(0 to t) in ICR mouse at 10 mg/kg, iv measured upto 24 hrs by LC-MS/MS analysis. In kind it is ADME, organism-based. The settings on record: in vivo. In short, it runs like this:
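Single-dose PK in male ICR mice (n = 6): 10 mg/kg iv or 30 mg/kg po, vehicle 5% DMSO/95% saline. Blood (30 μL) by catheter at 0, 5, 15, 30 min and 1, 2, 4, 6, 8, 24 h; plasma by centrifugation, stored −80 °C, measured by LC–MS/MS. Parameters from noncompartmental analysis, mean SD.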

Data set [5] in a line: Induction of apoptosis in human 921 cells assessed as viable cells at 15 uM after 48 hrs by Annexin-V-FITC/propidium iodide staining based flow cytometry (reference value: 93.8%). In kind it is functional. The settings on record: read-out: Activity.
Data set [6] in a line: Induction of apoptosis in human MP41 cells assessed as necrotic cells at 30 uM after 48 hrs by Annexin-V-FITC/propidium iodide staining based flow cytometry (reference value: 0.11%). In kind it is functional. (In general: A flow cytometer gives signals particle by particle.)
Data set [7] has as its target GNAQ/GNA11 (Homo sapiens) (UniProt P50148+P29992). As to the kind of experiment: Inhibition of Galphaq/11 in human MP41 cells xenografted mouse tumor tissue assessed as induction of YAP phosphorylation at 10 to 30 mg/kg, ip administered for 21 consecutive days by Western blot analysis. In kind it is organism-based. The settings on record: dose 10-30 mg/kg, time 21.0 day. The method, boiled down: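 MP41 xenograft tumours from mice given 10 or 30 mg/kg/day ip for 21 consecutive days were analysed by Western blot. Probed for p-YAP, YAP, p-ERK and ERK, with GAPDH as loading control. Representative of triplicate experiments.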

Data set [8] has as its system MP41. Nature of the data set: Inhibition of colony formation in human MP41 cells at 5 to 15 uM after 9 days by crystal violet staining based light microscopic analysis. In kind it is functional, cell-based. As to conditions: dose 5-15 µM, time 9.0 day. In short, it runs like this:
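Cells seeded 4 × 10³/well, incubated overnight at 37 °C, 5% CO₂, then exposed to compound for 9 days until colonies visible, medium and inhibitor replaced every 3 days. Fixed in 4% paraformaldehyde 15 min, crystal violet-stained 30 min, colonies counted. Repeated twice.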

Data set [9] can be described thus: Induction of apoptosis in human MP41 cells assessed as early apoptotic cells at 15 uM after 48 hrs by Annexin-V-FITC/propidium iodide staining based flow cytometry (reference value: 2.96%). In kind it is functional.
Data set [10] in a line: Induction of apoptosis in human MP41 cells assessed as late apoptotic cells at 30 uM after 48 hrs by Annexin-V-FITC/propidium iodide staining based flow cytometry (reference value: 3.28%). In kind it is functional.
A short description of data set [11]: Toxicity in nude BALB/c mouse xenografted with human MP41 cells assessed as effect on body weight at 10 to 30 mg/kg, ip administered once daily for 21 days and measured every 3 days. In kind it is organism-based. The settings on record: in vivo, 504 h, dose 10-30 mg/kg, time 21 day. The method, boiled down: as §1
Data set [12] can be described thus: (§2) Antiproliferative activity against human MP41 cells assessed as inhibition of cell growth after 72 hrs by CCK8 assay. In kind it is functional, cell-based. As to conditions: MP41, 72 h. In short, it runs like this: (§3)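 92.1 or MP41 cells in RPMI-1640 with 10% FBS were seeded at 3 × 10³ cells/well. Exposed to serial concentrations for 72 h at 37 °C, 5% CO₂. CCK-8 added for 1−4 h, absorbance read at 450 nm. IC₅₀ from concentration−response curve fit, mean ± SD.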

Data set [13] has as its system MP41. The data set is described as §2. In kind it is functional, cell-based. The method, boiled down:
as §3

Data set [14] relates to MP41. Nature of the data set: Inhibition of cell migration in human MP41 cells at 30 uM incubated for 48 hrs by Transwell migration assay. In kind it is functional, cell-based. In short, it runs like this:
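Transwell migration: 92.1 and MP41 cells (RPMI-1640, 10% FBS) seeded 1 × 10⁴/well in upper chamber in serum-free medium, 20% FBS medium below; overnight at 37 °C, then compound for 48 h. Non-migrated cells swabbed off; lower cells crystal violet-stained 30 min, counted by light microscopy. Mean SD of three independent experiments.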

The nature of data set [15]: Induction of apoptosis in human 921 cells assessed as late apoptotic cells at 15 uM after 48 hrs by Annexin-V-FITC/propidium iodide staining based flow cytometry (reference value: 2.52%). In kind it is functional.
Data set [16] in a line: Toxicity in nude BALB/c mouse xenografted with human MP41 cells assessed as morphological changes in lung tissue at 10 to 30 mg/kg, ip administered once daily for 21 days and measured every 3 days by HE staining based assay. In kind it is organism-based. The settings on record: in vivo, 504 h, dose 10-30 mg/kg, time 21 day. The method, boiled down: as §1
Data set [17] is described as follows: Induction of apoptosis in human 921 cells assessed as necrotic cells at 15 uM after 48 hrs by Annexin-V-FITC/propidium iodide staining based flow cytometry (reference value: 0.26%). In kind it is functional.
The nature of data set [18]: Induction of apoptosis in human 921 cells assessed as early apoptotic cells at 15 uM after 48 hrs by Annexin-V-FITC/propidium iodide staining based flow cytometry (reference value: 3.39%). In kind it is functional.
Data set [19] relates to CHO. Nature of the data set: Induction of morphological changes in chinese hamster CHO cells overexpressing M1 receptor upto 20 uM by light microscopic analysis. In kind it is cell-based, Cricetulus griseus. In short, it runs like this: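 CHO-M₁ cells were treated with compound at 10 or 20 μM for 2 h, and changes in cell morphology were examined by microscopy.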
A short description of data set [20]: Antitumor activity against human MP41 cells xenografted in nude BALB/c mouse assessed as tumor growth inhibition at 30 mg/kg, ip administered for once daily for 21 days and measured every 3 days. In kind it is functional. As to conditions: 504 h, time 21 day, read-out: TGI. The method, boiled down:
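MP41 tumours were passaged subcutaneously mouse-to-mouse in nude BALB/c mice (6−8 weeks, 20−25 g). Tertiary recipients randomized, n = 8/group, given 10 or 30 (mg/kg)/d ip or vehicle for 21 days. Tumour size (V = A × B² × π/6, caliper) and body weight taken every 3 days; tumours excised and weighed on day 22. TGI computed versus the vehicle group.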

Data set [21] is described as follows: (§4) Antiproliferative activity against human 92.1 cells assessed as inhibition of cell growth after 72 hrs by CCK8 assay. In kind it is functional, cell-based. The settings on record: Homo sapiens, 921, 72 h. In short, it runs like this: as §3
The next data set deals with 921. The description is as §4. In kind it is functional, cell-based. The method, boiled down:
as §3

The nature of data set [22]: Induction of apoptosis in human MP41 cells assessed as viable cells at 15 uM after 48 hrs by Annexin-V-FITC/propidium iodide staining based flow cytometry (reference value: 93.6%). In kind it is functional. As to conditions: read-out: Activity.

Molecules are shown by their SMILES. Calls of active or inactive are those of the source. The rule behind the calls is not given here.

With `CC[C@@H](C)[C@H](N)C(=O)N1CCn2cc(-c3ccccc3)nc2[C@@H]1CC1CCCCC1`, the Activity entry in the data set on CHO [1] was “Non-Toxic”; in data set [2] it was “Non-Toxic”; with MP41 [3], “Tde”; in [6] it was 0.27%; in [9] it was 5.32%; in data set [10], 6.16%. For the same compound, the Activity entry in data set [11] is “Non-Toxic”; with MP41 [13], “Dose-Dependent Effect”; in [15] it was 6.99%; in data set [16] it was “Non-Toxic”; in [17] it was 0.36%; in [18], 13.1%. Moreover, the Activity result in the data set with CHO [19] was “Non-Toxic”; in the data set on 921, “Dose-Dependent Effect”. Besides, the mean residence time MRT last – broadly, the average time that molecules of a dose stay in the body – at 24 h in data set [4] worked out at 55.8 min. For the same compound, the viability at 15 µM in [5] is 79.6%; in data set [22], 90.2%. In addition, the inhibition entry (in [7]; in the data set on MP41 [8]; in the data set on MP41 [14]) was “Active” in each case. Moreover, the 50% inhibitory concentration (IC50) (in general, the concentration at which inhibition is half-maximal) stood at 24.8 µM in [12] and 10.1 µM in data set [21]. In addition, the inhibition in vivo at 30 mg/kg in [20] stood at 99%.
